ChEMBL document CHEMBL4002602, “Design, Synthesis of Novel, Potent, Selective, Orally Bioavailable Adenosine A2A Receptor Antagonists and Their Biological Evaluation” (J Med Chem, 2017)
≈ marks a conversion by molar mass, not a printed value. Each block holds one molecule with its values, some of them ahead of it.

Assays:
hERG (KCNH2) = hERG (KCNH2) (Homo sapiens, UniProt Q12809); assay: Inhibition of [3H]-astemizole binding to human ERG at 10 uM after 2 hrs by liquid scintillation counting method relative to control; conditions: probe [3H]-astemizole
[1] = AUC (0 to t) in Wistar rat at 10 mg/kg administered via oral gavage by LC/MS/MS analysis; type: ADME, organism-based; conditions: in vivo
Procedure, shortened: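 Male Wistar rats (230 ± 15 g), fasted overnight with water available, given a single oral suspension in 1% Tween 80 and 0.5% NaCMC (1 mg/mL, 10 mL/kg). Serial blood sampling (n=3/time point) at 0.25–24 h into K2EDTA. Plasma proteins precipitated with acetonitrile, then LC/MS/MS. AUC0-t by non-compartmental analysis of individual animals.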

[2] = Equilibrium aqueous solubility of the compound at pH 2.1 after 4 hrs; type: physicochemical; conditions: aqueous medium
[3] = Equilibrium aqueous solubility of the compound at pH 7.4 after 4 hrs; type: physicochemical; conditions: aqueous medium
Adenosine receptor A1 = target: T1, Adenosine receptor A1 (Homo sapiens, UniProt P30542); assay: Displacement of [3H]-DPCPX from human adenosine A1 receptor expressed in HEK293 cell membranes measured after 90 mins
T1 sequence (P30542 whole entry): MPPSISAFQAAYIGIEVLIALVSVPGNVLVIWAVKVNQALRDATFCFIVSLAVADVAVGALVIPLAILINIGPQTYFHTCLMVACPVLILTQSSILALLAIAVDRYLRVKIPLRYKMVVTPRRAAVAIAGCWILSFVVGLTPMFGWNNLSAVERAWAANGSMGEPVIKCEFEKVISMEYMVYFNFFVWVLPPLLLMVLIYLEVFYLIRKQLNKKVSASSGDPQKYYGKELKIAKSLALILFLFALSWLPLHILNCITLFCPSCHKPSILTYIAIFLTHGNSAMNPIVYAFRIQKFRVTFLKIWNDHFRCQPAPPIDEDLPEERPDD
Procedure, shortened: (§1)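 Competition binding on membranes from HEK-293 cells overexpressing human A1, A2A, A2B or A3, washed with ADA. Radioligands: [3H]-DPCPX 1 nM (A1), [3H]ZM241385 1 nM (A2A), [3H]-MRS-1754 1.6 nM (A2B), [3H]-HEMADO 2 nM (A3). Buffer was 50 mM Tris with EDTA and ADA; MgCl2 10 mM for A2A/A3; A2B at pH 6.5 with 5 mM MgCl2. Incubation 90 min at room temperature, then filtration. Nonspecific binding defined by NECA 100 μM. Ki values: mean of two experiments, triplicate points.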

[4] = AUC (0 to t) in Wistar rat at 3 mg/kg, iv by LC/MS/MS analysis; type: ADME, organism-based; conditions: in vivo
Procedure, shortened: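 Overnight-fasted male Wistar rats received a 3 mg/kg tail-vein solution (0.6 mg/mL, 5 mL/kg). Vehicle was 10% NMP with PEG300, Cremophor EL and/or HPβ-CD in 0.1 M acetate buffer, pH 4.2; co-solvents varied by compound. Serial K2EDTA blood samples (n=3/time point) taken 0.008–24 h. Plasma measured by LC/MS/MS; non-compartmental AUC0-t per animal.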

Adenosine receptor A2a = Adenosine receptor A2a (Homo sapiens, UniProt P29274); assay: Displacement of [3H]ZM241385 from human adenosine A2A receptor expressed in HEK293 cell membranes measured after 90 mins; procedure, shortened: as §1
[5] = Clearance in Wistar rat at 3 mg/kg, iv by LC/MS/MS analysis; type: ADME, organism-based; conditions: in vivo
Procedure, shortened: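 Male Wistar rats (230 ± 15 g), fasted overnight, given 3 mg/kg IV via tail vein as a solution (0.6 mg/mL, 5 mL/kg) in NMP-based vehicles with acetate buffer pH 4.2. Serial plasma sampling (K2EDTA) from 0.008 to 24 h. Acetonitrile precipitation, then LC/MS/MS. Non-compartmental analysis per animal; mean of n=4.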

Liver = assay: Metabolic stability in human liver microsomes assessed as metabolic rate at 1 uM preincubated for 5 mins followed by addition of NADPH measured after 3 to 30 mins by LC-MS/MS analysis; type: ADME, microsome
Adenosine receptor A2b = target: T2, Adenosine receptor A2b (Homo sapiens, UniProt P29275); assay: Displacement of [3H]-MRS-1754 from human adenosine A2B receptor expressed in HEK293 cell membranes measured after 90 mins
T2 sequence (P29275 whole entry): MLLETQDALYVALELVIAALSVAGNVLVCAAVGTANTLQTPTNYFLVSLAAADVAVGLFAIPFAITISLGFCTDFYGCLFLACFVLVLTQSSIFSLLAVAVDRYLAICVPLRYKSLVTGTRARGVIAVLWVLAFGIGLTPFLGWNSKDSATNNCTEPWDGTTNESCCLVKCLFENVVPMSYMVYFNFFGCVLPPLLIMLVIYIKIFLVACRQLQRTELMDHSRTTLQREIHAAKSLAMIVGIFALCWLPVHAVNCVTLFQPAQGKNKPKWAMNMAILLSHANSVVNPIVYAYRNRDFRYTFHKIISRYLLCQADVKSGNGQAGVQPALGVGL

Adenosine receptor A3 = target: T3, Adenosine receptor A3 (Homo sapiens, UniProt P0DMS8); assay: Displacement of [3H]-HEMADO from human adenosine A3 receptor expressed in HEK293 cell membranes measured after 90 mins
T3 sequence (P0DMS8 whole entry): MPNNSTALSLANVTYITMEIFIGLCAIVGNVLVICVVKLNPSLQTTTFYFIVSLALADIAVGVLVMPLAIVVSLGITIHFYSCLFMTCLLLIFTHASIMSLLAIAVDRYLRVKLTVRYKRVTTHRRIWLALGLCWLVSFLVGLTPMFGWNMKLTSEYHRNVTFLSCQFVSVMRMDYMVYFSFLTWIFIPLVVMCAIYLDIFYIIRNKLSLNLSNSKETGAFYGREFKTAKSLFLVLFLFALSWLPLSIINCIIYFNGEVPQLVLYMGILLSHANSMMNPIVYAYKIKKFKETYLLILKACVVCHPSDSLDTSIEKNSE

Cytochrome P450 3A = Cytochrome P450 3A (Homo sapiens, UniProt P08684+P20815+Q9HB55+P24462); assay: Inhibition of CYP3A in human liver microsomes at 5 to 25 uM using testosterone as substrate preincubated for 5 mins with substrate followed by NADPH addition measured after 10 mins by LC-MS/MS analysis; type: ADME; conditions: microsomes, 10 min, 25 µM
Cytochrome P450 2C19 = Cytochrome P450 2C19 (Homo sapiens, UniProt P33261); assay: Inhibition of CYP2C19 in human liver microsomes at 5 to 25 uM using (S)mephenytoin as substrate preincubated for 5 mins with substrate followed by NADPH addition measured after 40 mins by LC-MS/MS analysis; type: ADME; conditions: microsomes, 40 min, 25 µM
[6] = target: T4, Adenosine receptor A2b (Homo sapiens) (UniProt P29275); assay: Displacement of [3H]-MRS-1754 from human adenosine A2B receptor expressed in HEK293 cell membranes at 1 uM measured after 90 mins relative to control
T4 sequence (whole entry): T2 sequence (P29275 whole entry)

[7] = target: T5, Adenosine receptor A1 (Homo sapiens) (UniProt P30542); assay: Displacement of [3H]-DPCPX from human adenosine A1 receptor expressed in HEK293 cell membranes at 1 uM measured after 90 mins relative to control
T5 sequence (whole entry): T1 sequence (P30542 whole entry)

hERG (KCNH2), sequence (Q12809 whole entry): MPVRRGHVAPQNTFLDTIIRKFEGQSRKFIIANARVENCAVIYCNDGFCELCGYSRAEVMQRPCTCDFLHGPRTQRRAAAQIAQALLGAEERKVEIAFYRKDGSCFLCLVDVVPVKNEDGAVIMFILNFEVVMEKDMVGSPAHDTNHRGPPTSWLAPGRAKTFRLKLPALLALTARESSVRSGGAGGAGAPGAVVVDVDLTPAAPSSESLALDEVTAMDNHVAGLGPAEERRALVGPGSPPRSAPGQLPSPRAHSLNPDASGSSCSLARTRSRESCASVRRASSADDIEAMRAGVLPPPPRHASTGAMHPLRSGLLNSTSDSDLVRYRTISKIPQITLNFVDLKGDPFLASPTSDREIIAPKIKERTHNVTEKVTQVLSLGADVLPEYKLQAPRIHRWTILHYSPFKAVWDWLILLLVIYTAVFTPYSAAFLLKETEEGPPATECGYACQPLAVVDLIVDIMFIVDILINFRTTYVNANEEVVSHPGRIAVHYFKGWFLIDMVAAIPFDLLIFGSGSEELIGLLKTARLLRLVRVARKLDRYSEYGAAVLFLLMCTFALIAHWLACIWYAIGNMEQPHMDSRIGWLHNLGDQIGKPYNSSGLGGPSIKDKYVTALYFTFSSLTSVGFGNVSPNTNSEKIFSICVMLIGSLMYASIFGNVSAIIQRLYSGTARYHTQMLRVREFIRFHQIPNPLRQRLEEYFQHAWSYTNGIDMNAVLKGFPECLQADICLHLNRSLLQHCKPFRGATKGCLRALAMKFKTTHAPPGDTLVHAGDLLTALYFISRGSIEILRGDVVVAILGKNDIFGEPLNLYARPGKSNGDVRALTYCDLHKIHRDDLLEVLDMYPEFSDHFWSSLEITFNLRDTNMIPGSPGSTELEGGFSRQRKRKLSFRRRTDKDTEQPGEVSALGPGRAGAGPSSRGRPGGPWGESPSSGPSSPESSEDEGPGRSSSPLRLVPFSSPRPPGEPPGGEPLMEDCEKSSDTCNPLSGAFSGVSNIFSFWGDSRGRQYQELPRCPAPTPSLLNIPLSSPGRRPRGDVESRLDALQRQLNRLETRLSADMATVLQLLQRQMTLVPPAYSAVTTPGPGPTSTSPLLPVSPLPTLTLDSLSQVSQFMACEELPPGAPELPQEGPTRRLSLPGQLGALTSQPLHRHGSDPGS
Cytochrome P450 2C19, sequence (P33261 whole entry): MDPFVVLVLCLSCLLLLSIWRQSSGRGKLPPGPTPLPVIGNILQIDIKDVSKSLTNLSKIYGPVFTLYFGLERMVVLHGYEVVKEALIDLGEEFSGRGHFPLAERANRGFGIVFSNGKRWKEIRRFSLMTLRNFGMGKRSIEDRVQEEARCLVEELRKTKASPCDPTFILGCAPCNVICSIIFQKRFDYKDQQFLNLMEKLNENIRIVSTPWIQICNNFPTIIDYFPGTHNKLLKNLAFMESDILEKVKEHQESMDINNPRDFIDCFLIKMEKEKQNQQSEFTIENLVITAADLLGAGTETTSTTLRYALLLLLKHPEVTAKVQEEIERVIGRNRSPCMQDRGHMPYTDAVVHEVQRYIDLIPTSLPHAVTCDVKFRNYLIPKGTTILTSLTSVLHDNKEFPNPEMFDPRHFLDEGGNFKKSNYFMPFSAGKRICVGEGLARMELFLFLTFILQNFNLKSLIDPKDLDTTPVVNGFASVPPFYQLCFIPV
Adenosine receptor A2a, sequence (P29274 whole entry): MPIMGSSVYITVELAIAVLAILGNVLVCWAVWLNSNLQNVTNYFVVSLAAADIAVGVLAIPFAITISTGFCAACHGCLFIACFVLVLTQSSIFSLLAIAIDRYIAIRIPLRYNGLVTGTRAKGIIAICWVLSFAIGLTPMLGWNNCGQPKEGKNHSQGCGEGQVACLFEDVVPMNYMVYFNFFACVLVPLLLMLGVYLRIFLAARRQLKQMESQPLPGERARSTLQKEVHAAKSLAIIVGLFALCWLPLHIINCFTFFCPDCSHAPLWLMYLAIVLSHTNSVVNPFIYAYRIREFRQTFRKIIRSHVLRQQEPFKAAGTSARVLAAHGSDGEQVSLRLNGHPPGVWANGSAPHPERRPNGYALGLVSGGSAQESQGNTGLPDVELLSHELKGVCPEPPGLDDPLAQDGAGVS

Compound: COc1cnc(N2CCOCC2)c2sc(NC(=O)C(C)(C)Oc3ccc(F)cc3)nc12
inhibition at 2 h, 10 µM (hERG (KCNH2)): < 10%
Ki (Adenosine receptor A3): 400 nM
AUC(0-t) [1]: 12 µM·h
solubility thermodynamic at 4 h [2]: < 6 µM
solubility thermodynamic at 4 h [3]: < 6 µM
Ki (Adenosine receptor A1): 500 nM
AUC(0-t) [4]: 16.4 µM·h
Ki (Adenosine receptor A2a): 3.4 nM
inhibition (INH) (Cytochrome P450 3A): Not Active
clearance [5]: 6.6 mL/min/kg
Drug metabolism (Liver): < 0.04 nmol/min/mg
inhibition (INH) (Cytochrome P450 2C19): Not Active
inhibition [6]: 24%
Ki (Adenosine receptor A2b): 1400 nM
inhibition [7]: 46%

Compound: COc1ccc(N2CCOCC2)c2sc(NC(=O)C(C)(C)Oc3ccc(F)c(F)c3)nc12
inhibition at 2 h, 10 µM (hERG (KCNH2)): < 5%
Ki (Adenosine receptor A3): 500 nM
AUC(0-t) [1]: 6.2 µM·h
solubility thermodynamic at 4 h [2]: < 6 µM
solubility thermodynamic at 4 h [3]: < 6 µM
Ki (Adenosine receptor A1): 1100 nM
AUC(0-t) [4]: 10.7 µM·h
Ki (Adenosine receptor A2a): 6.4 nM
inhibition (INH) (Cytochrome P450 3A): Not Active
clearance [5]: 10.2 mL/min/kg
Drug metabolism (Liver): 0.07 nmol/min/mg
inhibition (INH) (Cytochrome P450 2C19): Not Active
inhibition [6]: 34%
Ki (Adenosine receptor A2b): 5000 nM
inhibition [7]: 38%

Compound: COc1ccc(N2CCOCC2)c2sc(NC(=O)C(C)(C)Oc3ccc(F)cc3)nc12
inhibition at 2 h, 10 µM (hERG (KCNH2)): < 5%
Ki (Adenosine receptor A3): 5000 nM
AUC(0-t) [1]: 1.5 µM·h
solubility thermodynamic at 4 h [2]: < 6 µM
solubility thermodynamic at 4 h [3]: < 6 µM
Ki (Adenosine receptor A1): 5000 nM
AUC(0-t) [4]: 7.6 µM·h
Ki (Adenosine receptor A2a): 13 nM
inhibition (INH) (Cytochrome P450 3A): Not Active
clearance [5]: 15 mL/min/kg
Drug metabolism (Liver): 0.02 nmol/min/mg
inhibition (INH) (Cytochrome P450 2C19): Not Active
inhibition [6]: 0%
Ki (Adenosine receptor A2b): 10000 nM
inhibition [7]: 16%

Further lines, with some results ahead:

AUC(0-t) [1]: 5.5 µM·h
solubility thermodynamic at 4 h [2]: 1840 µM (≈ 848 µg/mL)
solubility thermodynamic at 4 h [3]: 1590 µM (≈ 731 µg/mL)
Ki (Adenosine receptor A1): 1200 nM
AUC(0-t) [4]: 2.7 µM·h
Ki (Adenosine receptor A2a): 2.1 nM
clearance [5]: 37.2 mL/min/kg
Drug metabolism (Liver): 0.03 nmol/min/mg
Ki (Adenosine receptor A2b): 500 nM
Compound: CCN(CC)C1CCC(C)(C(=O)Nc2nc3c(OC)ccc(N4CCOCC4)c3s2)CC1 (centres undefined)
inhibition at 2 h, 10 µM (hERG (KCNH2)): 13%

AUC(0-t) [1]: 7.8 µM·h
solubility thermodynamic at 4 h [2]: 139 µM (≈ 58.3 µg/mL)
solubility thermodynamic at 4 h [3]: 114 µM (≈ 47.8 µg/mL)
Ki (Adenosine receptor A1): 2900 nM
AUC(0-t) [4]: 3.7 µM·h
Ki (Adenosine receptor A2a): 8.6 nM
clearance [5]: 32 mL/min/kg
Drug metabolism (Liver): < 0.04 nmol/min/mg
Ki (Adenosine receptor A2b): 500 nM
Compound: COc1ccc(N2CCOCC2)c2sc(NC(=O)C3(C)CCC(C)(O)CC3)nc12 (centres undefined)
